Data from ChEMBL document CHEMBL1137689, “Amines and oximes derived from deoxybenzoins as Helicobacter pylori urease inhibitors” (Eur J Med Chem, 2009).
Calls of active or inactive are those of the source. No cut-off for these calls is given here.

What was measured:
[1] = target: Urease subunit alpha/Urease subunit beta (Helicobacter pylori (strain ATCC 700392 / 26695) (Campylobacterpylori)) (UniProt P69996+P14916); test: Inhibition of Helicobacter pylori ATCC 43504 urease assessed as ammonia production at 400 ug/mL by indophenol method
Summary of the method: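 Crude urease prepared from H. pylori ATCC 43504 grown 24 h at 37 °C in brucella broth with 10% heat-inactivated horse serum, microaerobic (5% O2, 10% CO2, 85% N2). Cells washed in PBS pH 7.4, stored -80 °C; urease in equal-volume glycerol kept at 4 °C. Enzyme (4U) preincubated with compound 3 h at room temperature; ammonia production read by indophenol method; percent inhibition.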

[2] = target: Urease subunit alpha/Urease subunit beta (Helicobacter pylori (strain ATCC 700392 / 26695) (Campylobacterpylori), UniProt P69996); test: Inhibition of Helicobacter pylori ATCC 43504 urease assessed as ammonia production by indophenol method
Summary of the method: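 Crude urease from H. pylori cells, grown 24 h at 37 °C microaerobically (5% O2, 10% CO2, 85% N2) in brucella broth with 10% heat-inactivated horse serum. Cells were washed in PBS pH 7.4 and stored at -80 °C; the extract was kept 1:1 in glycerol at 4 °C. Enzyme (4U) was preincubated with compound 3 h at room temperature. Percent inhibition was screened at 400 µg/mL; IC50 also determined.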

Sequence of Urease subunit alpha/Urease subunit beta (Helicobacter pylori (strain ATCC 700392 / 26695) (Campylobacterpylori)) (P14916 whole entry, looked up): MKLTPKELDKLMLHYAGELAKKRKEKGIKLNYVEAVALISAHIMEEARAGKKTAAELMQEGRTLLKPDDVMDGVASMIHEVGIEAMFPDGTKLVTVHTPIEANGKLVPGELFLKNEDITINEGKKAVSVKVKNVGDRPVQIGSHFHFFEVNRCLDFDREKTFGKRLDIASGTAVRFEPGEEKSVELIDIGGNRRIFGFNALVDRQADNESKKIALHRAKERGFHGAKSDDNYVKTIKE
Sequence of Urease subunit alpha/Urease subunit beta (Helicobacter pylori (strain ATCC 700392 / 26695) (Campylobacterpylori)) (P69996 whole entry, looked up): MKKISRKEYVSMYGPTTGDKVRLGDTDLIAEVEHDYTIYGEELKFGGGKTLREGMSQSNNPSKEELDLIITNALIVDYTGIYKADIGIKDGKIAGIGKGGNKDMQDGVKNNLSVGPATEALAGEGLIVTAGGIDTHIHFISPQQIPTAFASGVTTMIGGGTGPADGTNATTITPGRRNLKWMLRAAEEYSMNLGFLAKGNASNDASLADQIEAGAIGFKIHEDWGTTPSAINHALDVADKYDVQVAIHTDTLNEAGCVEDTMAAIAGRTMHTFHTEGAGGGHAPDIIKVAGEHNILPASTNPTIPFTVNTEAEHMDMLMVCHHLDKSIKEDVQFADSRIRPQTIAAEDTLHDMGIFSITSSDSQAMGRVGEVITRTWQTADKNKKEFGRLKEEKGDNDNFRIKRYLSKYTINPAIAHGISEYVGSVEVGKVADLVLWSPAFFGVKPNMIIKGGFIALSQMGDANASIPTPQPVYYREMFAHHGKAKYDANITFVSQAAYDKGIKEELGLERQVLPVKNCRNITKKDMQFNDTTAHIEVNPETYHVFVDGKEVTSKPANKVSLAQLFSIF
Sequence of Urease subunit alpha/Urease subunit beta (P69996 whole entry): as the sequence (P69996 whole entry, looked up) above
Sequence of Urease subunit alpha/Urease subunit beta (P14916 whole entry, further chain): as the sequence (P14916 whole entry, looked up) above

Compound | inhibition [1] | IC50 [2] [µM]
O/N=C(\Cc1ccc(O)cc1)c1ccc(O)c(O)c1 | 62% | –
NC(Cc1ccc(F)cc1)c1ccc(O)cc1O (stereo unspecified) | 48% | –
COc1cc(O)c(C(=O)Cc2ccc(OO)cc2)c(OC)c1 | inactive | –
COc1ccc(CC(N)c2ccc(O)cc2O)cc1 (stereo unspecified) | 73% | –
COc1cc(O)c(C(N)Cc2ccc(OO)cc2)c(OC)c1 (stereo unspecified) | inactive | –
CC(=O)NO [ACETOHYDROXAMIC ACID] | – | 11
NC(Cc1ccc(O)cc1)c1c(O)cc(O)cc1O (stereo unspecified) | 28% | –
O=C(Cc1ccc(O)cc1)c1c(O)cc(O)cc1O | inactive | –
COc1c(O)cc(O)c(/C(Cc2ccc(O)cc2)=N/O)c1O | 38% | –
O/N=C(\Cc1ccc(F)cc1)c1ccc(O)c(O)c1O | 55% | –
O=C(Cc1ccc(F)cc1)c1ccc(O)cc1O | 16% | –
O=C(Cc1ccc(F)cc1)c1ccc(O)c(O)c1O | 44% | –
O/N=C(/Cc1ccc(O)cc1)c1ccc(O)c(O)c1O | 73% | –
O=[N+]([O-])c1ccc(C/C(=N/O)c2ccc(O)cc2O)cc1 | inactive | –
COc1ccc(C/C(=N\O)c2ccc(O)cc2O)cc1 | 36% | –
O/N=C(\Cc1ccc(O)cc1)c1c(O)cc(O)cc1O | 13% | –
O=C(Cc1ccc([N+](=O)[O-])cc1)c1ccc(O)cc1O | inactive | –
COc1ccc(C/C(=N/O)c2ccc(OC)c(OC)c2OC)cc1 | inactive | –
NC(Cc1ccc([N+](=O)[O-])cc1)c1ccc(O)cc1O (stereo unspecified) | inactive | –
O/N=C(/Cc1ccc(F)cc1)c1ccc(O)cc1O | 23% | –
NC(Cc1ccc(F)cc1)c1ccc(O)c(O)c1O (stereo unspecified) | 80% | –
COc1ccc(CC(=N)c2ccc(OC)c(OC)c2OC)cc1 | 11% | –
COc1ccc(CC(=O)c2ccc(OC)c(OC)c2OC)cc1 | inactive | –
COc1cc(O)c(/C(Cc2ccc(OO)cc2)=N/O)c(OC)c1 | 15% | –
NC(Cc1ccc(O)cc1)c1ccc(O)c(O)c1O (stereo unspecified) | 97.3% | 47
